Source: PubChem BioAssay AID1656 (Sanford-Burnham Center for Chemical Genomics, 2009)
About 950 (0.4%) of roughly 240,000 compounds were called active. The sample holds actives, similar compounds and a random draw of the others, so the mix is not that of the screen.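 The calls were made as follows: active = lipid droplet intensity inhibited by at least 50%, with more than 500 cells counted; inconclusive = wells with under 300 cells, treated as cytotoxic; inactive = the rest.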

Assay: inhibitors of hepatocyte lipid droplet formation, primary screen, imaging, high-throughput imaging, BODIPY stain (AID 1656);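 as to cell count: cells counted across two imaged fields per well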
Conditions: AML12 mouse hepatocytes, oleate lipid droplets, at 6.5 µM; cell count: measured here: cell count, cytotoxicity flag; inhibition: stronger effect = higher value
Procedure, shortened: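 Test system: AML12 hepatocytes (mouse); reagent: oleate loading, 100 µM; dosing: one dose, 6.5 µM compound; incubation: overnight exposure; signal: fluorescence imaging, 20x objective, two fields per well; read-out basis: % inhibition of corrected integrated BODIPY droplet signal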

Compound	cell count [cells]	inhibition
CCCN(CCC)c1nc2c(C)cccn2c(=O)c1/C=C1/SC(=S)N(Cc2ccco2)C1=O	775	57.5% (active)
O=C(Nc1ccc(F)cc1)c1ccc(S(=O)(=O)NCc2cccnc2)cc1	806	-51.8% (inactive)
COc1cc2c(cc1OC)CN(C(=O)c1cc(S(=O)(=O)N3CCCCC3)ccc1Cl)CC2	813	-18.7% (inactive)
CC(NC(=O)c1cccc2ccccc12)c1ccc2c(c1)CCCC2 (stereo not given)	688	57.9% (active)
CC1(C)CC(=O)C(N=Nc2c(F)cccc2F)=C(O)C1	713	8.6% (inactive)
CCC(C(=O)NCc1ccc(OC)cc1)n1nc(C)n2c(cc3occc32)c1=O (stereo not given)	780	-2.7% (inactive)
CN1CCN(CCNC(=O)Nc2ccccc2[N+](=O)[O-])CC1	440	10.2% (inactive)
COc1ccccc1CNC(=O)C1CCN(S(=O)(=O)c2ccc3c(c2)CC(C)N3C(=O)C2CC2)CC1 (stereo not given)	719	-4.5% (inactive)
CCCSc1nc2sc3c(c2c(=O)n1-c1ccc(OC)cc1)CCN(C)C3	816	11.2% (inactive)
COC(=O)C1=CN(c2ccc(F)c(F)c2)C=C(C(=O)OC)C1c1ccc([N+](=O)[O-])cc1	825	-1.4% (inactive)
CC1CCN(CCCn2c(SCC(=O)NC3CCCC3)nc3ccccc3c2=O)CC1	704	-17.3% (inactive)
COc1ccc(Oc2cn[nH]c2-c2ccc(OC)cc2O)cc1	836	-10.9% (inactive)
CN(CC1CCCO1)S(=O)(=O)c1ccc(C(=O)Nc2ccc(F)cc2)cc1 (stereo not given)	687	-1.2% (inactive)
COc1ccc(NC(=O)NCCN2CCN(c3ccc(C)cc3)CC2)c(Cl)c1	800	-0.4% (inactive)
COc1ccc(N(Cc2cc3ccc(C)cc3[nH]c2=O)S(=O)(=O)c2ccccc2)cc1	764	-6.7% (inactive)
O=C(c1ccccc1)N1CCC(CC2CC(c3ccc(Cl)cc3)=NO2)(C(=O)NCC2CCCCC2)CC1 (stereo not given)	817	-15.1% (inactive)
COc1ccc(Cl)cc1NC(=O)CN(C)C(=O)CCCc1c[nH]c2ccccc12	812	53.5% (active)
CC(NC(=O)c1ccccc1C(=O)O)c1ccc(-n2ccnc2)cc1 (stereo not given)	807	2.2% (inactive)
Cc1cc(C(=O)NC2CCCc3c2cnn3-c2cccc(C)c2C)c(C)o1 (stereo not given)	865	59.9% (active)
COCCCNC(=O)CN1C(=O)CSc2ccc(S(=O)(=O)N3CCOCC3)cc21	798	59.7% (active)
COC(=O)c1cc(NS(=O)(=O)c2ccc3c(c2)c(=O)n(C)c(=O)n3C)cc(C(=O)OC)c1	716	-11.5% (inactive)
O=C(CN1CCOCC1)Nc1ccccc1	743	1.4% (inactive)
C=CCSc1nnc(N2C(=O)C(O)=C(C(=O)c3ccco3)C2c2ccc(F)cc2)s1 (stereo not given)	710	-21.4% (inactive)
CCOc1cc(NC(=O)Nc2ccccc2)c(OCC)cc1NC(=O)CC	783	4.2% (inactive)
Cc1ccc(Nc2cc(C)nc3c(C)ccc([N+](=O)[O-])c23)cc1	674	57.6% (active)

Compound	cell count [cells]	inhibition
CS(=O)(=O)N(CC(=O)N1CCOCC1)c1cccc(Cl)c1Cl	792	-9.9% (inactive)
CCOc1ccccc1-c1cc(C(=O)N/N=C(\C)c2cccnc2)c2ccccc2n1	660	-32% (inactive)
O=C(N/C(=C\c1ccc([N+](=O)[O-])cc1)C(=O)N1CCOCC1)c1cccc(Br)c1	652	-42.9% (inactive)
Cn1c(=O)[nH]c(=O)c2c1nc(N1CCN(C(c3ccccc3)c3ccccc3)CC1)n2CCO	768	60.3% (active)
COCn1c(C(O)c2ccccc2)cc2ccccc21 (stereo not given)	813	-9.2% (inactive)
COc1ccc(/C=C2\SC(=S)N(CCCC(=O)NC3CCCC3)C2=O)cc1OC	711	-15.3% (inactive)
COc1ccc(-c2csc(NC(=O)CCCc3cccs3)n2)cc1	687	-3.2% (inactive)
CCc1ccc(C(CNc2nc(C(F)(F)F)nc3ccccc23)N(C)C)cc1 (stereo not given)	654	-18.7% (inactive)
Cc1ccc(/C=C2/SC(=S)N(CCC(=O)NCCCN3CCOCC3)C2=O)cc1	794	-18.3% (inactive)
CCC(C)(C)NC(=O)C(c1ccc(OC)cc1)N(C(=O)CCC(=O)Nc1cc(C)on1)c1ccc(OC)cc1OC (stereo not given)	774	2.5% (inactive)
O=C1CCC(C(=O)N2CCN(c3ccccc3Cl)CC2)CN1CC1CCCCC1 (stereo not given)	746	0% (inactive)
CCN(CCCNC(=O)CSc1cc(=O)n(C)c2cc(Cl)ccc12)Cc1ccccc1	704	18.8% (inactive)
O=C(Nc1ncc([N+](=O)[O-])s1)C1COc2ccccc2O1 (stereo not given)	840	-18.9% (inactive)
CC(C)c1ccc2oc(=O)cc(CN3CCN(Cc4ccccc4)CC3)c2c1	850	-0.8% (inactive)
Cc1cccn2c(=O)c(/C=C(\C#N)C(N)=O)c(N3CCCCCC3)nc12	788	1.2% (inactive)
Cc1ccc(C)c(S(=O)(=O)N2CCCOC2CNC(=O)C(=O)NC2CCCCC2)c1 (stereo not given)	690	-1.2% (inactive)
CCOC(=O)N1CCN(C(=O)c2ccc3c(=O)n(CCc4ccc(OC)c(OC)c4)c(=O)[nH]c3c2)CC1	684	16.5% (inactive)
CC(=O)Nc1cccc(Nc2nc(-c3cccs3)nc3ccccc23)c1	775	2.7% (inactive)
CCn1cc(S(=O)(=O)c2cccc(C)c2)c(=O)c2cc(F)c(N3CCN(C)CC3)cc21	738	7.2% (inactive)
CCCCN(CCCC)CCCNC(=O)CN1C(=O)COc2ccc(S(=O)(=O)N3CCC(C)CC3)cc21	789	10.1% (inactive)
Cc1nc2cc(C(F)(F)F)ccc2n1CCNc1nc(-c2cc(Cl)c(N)c(Cl)c2)cs1	750	8.1% (inactive)
Cc1cccc(NC(=O)c2ccc(S(=O)(=O)N(C)CC3CCCO3)cc2)c1C (stereo not given)	678	-9.6% (inactive)
CC(Cc1cccs1)N(Cc1ccc(Cl)cc1)C(=O)c1ccncc1 (stereo not given)	838	-16% (inactive)
COc1ccc(CCNC(=O)c2ccccc2OCc2ccccc2)cc1	773	-18.7% (inactive)
COc1ccccc1CNC(=O)[C@@H]1CCCN1C(=O)[C@@H]1Cc2ccccc2CN1C(=O)OC(C)(C)C	737	-4.8% (inactive)
